Laboratory results: ChEMBL document CHEMBL4689842, “EUbOPEN Chemogenomics Library wave 1” (2021)

Experiments:
Format in all cases: toxicity, cell-based
U2OS [1] = assay: Incucyte cell viability with U2OS; conditions: human, 10 µM, compound concentration 10 uM; note: filed as whole numbers so only -1 and 0 and 1 occur
U2OS [2] = assay: Multiplex assay against U2OS; conditions: human
In short: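 At seeding, live cells were stained with Hoechst33342, BioTracker Green Microtubule Cytoskeleton Dye, MitoTracker Red and Annexin V Alexa Fluor 680. After compound addition they were imaged on a CQ1 microscope at 37°C and 5% CO2, and CellPathfinder machine-learning gating sorted them into Hoechst high-intensity objects or normal cells, with normal cells further split into healthy, pyknosed or fragmented nuclei and pyknosed cells into mitotic or apoptotic. Tubulin, mitochondrial-mass and membrane-permeability phenotypes are given as per cents of cells with healthy nuclei.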

Fibroblast = assay: Incucyte cell viability with human fibroblast; conditions: 10 µM, compound concentration 10 uM; note: filed as whole numbers so only -1 and 0 and 1 occur
HEK-293T = assay: Incucyte cell viability with HEK293T; conditions: human, 10 µM, compound concentration 10 uM; note: filed as whole numbers so only -1 and 0 and 1 occur
[3] = 6 h, replicate number 1, timepoint 6 hours
[4] = 12 h, replicate number 1, timepoint 12 hours
[5] = 12 h, replicate number 2, timepoint 12 hours
[6] = 18 h, replicate number 1, timepoint 18 hours
[7] = 24 h, replicate number 1, timepoint 24 hours
[8] = 12 h, 1 µM, compound concentration 1 uM, replicate 1
[9] = 12 h, 1 µM, compound concentration 1 uM, replicate 2
[10] = 12 h, 10 µM, compound concentration 10 uM, replicate 1
[11] = 12 h, 10 µM, compound concentration 10 uM, replicate 2
[12] = 24 h, 1 µM, compound concentration 1 uM, replicate 1
[13] = 24 h, 1 µM, compound concentration 1 uM, replicate 2
[14] = 24 h, 10 µM, compound concentration 10 uM, replicate 1
[15] = 24 h, 10 µM, compound concentration 10 uM, replicate 2

## Cc1cn(-c2cc(NC(=O)c3ccc4c(c3)CN(c3cncnc3)C[C@@H]4C)cc(C(F)(F)F)c2)cn1
U2OS [1]; 0 h, replicate number 1, timepoint 0 hours
  Growth Rate: 0
U2OS [1]; [3]
  Growth Rate: 0
U2OS [1]; [4]
  Growth Rate: 0
U2OS [1]; [5]
  Growth Rate: 1
U2OS [1]; [6]
  Growth Rate: 0
U2OS [1]; [7]
  Growth Rate: 0
U2OS [2]; [8]
  Population Apoptotic (%): 56%
  Population Healthy Nuclei (%): 81%
  Population Hoechst High Intensity Objects (%): 7%
  Population Membrane Permeable-Phenotype (%): 6%
  Population Mitochondria Different-Phenotype (%): 23%
  Population Mitotic Cells (%): 43%
  Population Normal (%): 92%
  Population Pyknosed Nuclei (%): 11%
  Population Tubulin-Different-Phenotype (%): 33%
  Total Cell Count: 149
U2OS [2]; [9]
  Population Apoptotic (%): 0%
  Population Fragmented Nuclei (%): 7%
  Population Healthy Nuclei (%): 86%
  Population Hoechst High Intensity Objects (%): 16%
  Population Membrane Permeable-Phenotype (%): 11%
  Population Mitochondria Different-Phenotype (%): 30%
  Population Mitotic Cells (%): 100%
  Population Normal (%): 83%
  Population Pyknosed Nuclei (%): 6%
  Population Tubulin-Different-Phenotype (%): 19%
  Total Cell Count: 116
U2OS [2]; [10]
  Population Apoptotic (%): 33%
  Population Fragmented Nuclei (%): 7%
  Population Healthy Nuclei (%): 84%
  Population Hoechst High Intensity Objects (%): 3%
  Population Membrane Permeable-Phenotype (%): 40%
  Population Mitochondria Different-Phenotype (%): 17%
  Population Mitotic Cells (%): 66%
  Population Normal (%): 96%
  Population Pyknosed Nuclei (%): 7%
  Population Tubulin-Different-Phenotype (%): 16%
  Total Cell Count: 198
U2OS [2]; [11]
  Population Apoptotic (%): 66%
  Population Fragmented Nuclei (%): 10%
  Population Healthy Nuclei (%): 87%
  Population Hoechst High Intensity Objects (%): 15%
  Population Membrane Permeable-Phenotype (%): 24%
  Population Mitochondria Different-Phenotype (%): 26%
  Population Mitotic Cells (%): 33%
  Population Normal (%): 84%
  Population Pyknosed Nuclei (%): 3%
  Population Tubulin-Different-Phenotype (%): 17%
  Total Cell Count: 118
U2OS [2]; [12]
  Population Apoptotic (%): 45%
  Population Fragmented Nuclei (%): 6%
  Population Healthy Nuclei (%): 83%
  Population Hoechst High Intensity Objects (%): 3%
  Population Membrane Permeable-Phenotype (%): 6%
  Population Mitotic Cells (%): 55%
  Population Normal (%): 96%
  Population Pyknosed Nuclei (%): 9%
  Population Tubulin-Different-Phenotype (%): 42%
  Total Cell Count: 210
U2OS [2]; [13]
  Population Apoptotic (%): 42%
  Population Fragmented Nuclei (%): 9%
  Population Healthy Nuclei (%): 85%
  Population Hoechst High Intensity Objects (%): 6%
  Population Membrane Permeable-Phenotype (%): 12%
  Population Mitochondria Different-Phenotype (%): 26%
  Population Mitotic Cells (%): 57%
  Population Normal (%): 93%
  Population Pyknosed Nuclei (%): 5%
  Population Tubulin-Different-Phenotype (%): 34%
  Total Cell Count: 143
U2OS [2]; [14]
  Population Apoptotic (%): 42%
  Population Fragmented Nuclei (%): 6%
  Population Healthy Nuclei (%): 85%
  Population Hoechst High Intensity Objects (%): 4%
  Population Membrane Permeable-Phenotype (%): 28%
  Population Mitochondria Different-Phenotype (%): 14%
  Population Mitotic Cells (%): 57%
  Population Normal (%): 95%
  Population Pyknosed Nuclei (%): 7%
  Population Tubulin-Different-Phenotype (%): 12%
  Total Cell Count: 254
U2OS [2]; [15]
  Population Apoptotic (%): 22%
  Population Fragmented Nuclei (%): 8%
  Population Healthy Nuclei (%): 84%
  Population Hoechst High Intensity Objects (%): 6%
  Population Membrane Permeable-Phenotype (%): 20%
  Population Mitochondria Different-Phenotype (%): 22%
  Population Mitotic Cells (%): 77%
  Population Normal (%): 93%
  Population Tubulin-Different-Phenotype (%): 10%
  Total Cell Count: 128
Fibroblast; 0 h, replicate number 2, timepoint 0 hours
  Growth Rate: 0
Fibroblast; [3]
  Growth Rate: 0
Fibroblast; [4]
  Growth Rate: 0
Fibroblast; [5]
  Growth Rate: 1
Fibroblast; [6]
  Growth Rate: 0
Fibroblast; [7]
  Growth Rate: 0
HEK-293T; [3]
  Growth Rate: 0
HEK-293T; [4]
  Growth Rate: 0
HEK-293T; [6]
  Growth Rate: 0
HEK-293T; [7]
  Growth Rate: 0
